Experiment [1] relates to Influenza A virus. In words: Antiviral activity against Influenza A virus H1N1 infected in MDCK cells assessed as inhibition of virus-induced cytopathic effect after 3 days by XTT assay. Format: functional, organism-based. The conditions noted are these: 72 h. The method in brief:
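MDCK cells, trypsinized and seeded at 1.0 × 10^5 cells/mL, grown 24 h at 35 °C, 5% CO2 in MEM with 2% FCS plus antibiotics. Virus added for 1 h, then test substances at several concentrations in triplicate. After 3 days at 35 °C, XTT added for 3 h and OD492/OD690 read.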
On the technique in general: Damage to the host cells serves as the signal in cytopathic effect assays.

Experiment [2] deals with MDA-MB-231. In words: Cytotoxicity against human MDA-MB-231 cells after 3 days by MTT assay. Format: functional, cell-based. The conditions noted are these: MDA-MB-231, 72 h. The method in brief: (§1)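 Freshly trypsinized cells were seeded at 5000-10 000 cells/well, with compounds added from DMSO stock, and cultured 3 days. Attached cells were then incubated with MTT (0.5 mg/mL, 1 h), solubilized in DMSO, and absorbance read at 550 nm.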
Background: Tetrazolium assays rely on reduction of a dye to a coloured formazan, in cell work by metabolically active cells.

For experiment [3], the system named is Ca9-22. In words: Cytotoxicity against human Ca9-22 cells after 3 days by MTT assay. The following applies: Ca9-22, 72 h. Format: functional, cell-based. The method in brief:
as §1

Experiment [4] has as its system HepG2. In words: Cytotoxicity against human HepG2 cells after 3 days by MTT assay. Format: functional, cell-based. The conditions noted are these: HepG2, 72 h. Summed up: as §1
A short description of experiment [5]: Cytotoxicity against human Hep3B cells after 3 days by MTT assay. Type of experiment: functional, cell-based, Hep 3B2. The conditions noted are these: 72 h. Summed up: as §1
Experiment [6] has as its system MCF7. In words: Cytotoxicity against human MCF7 cells after 3 days by MTT assay. Format: functional, cell-based. The conditions noted are these: MCF7, 72 h. Summed up: as §1
For experiment [7], the system named is A549. Nature of the experiment: Cytotoxicity against human A549 cells after 3 days by MTT assay. Format: functional, cell-based. The following applies: A549, 72 h. The method in brief: as §1

≈ marks a conversion by molar mass, not a printed value. Some results are limits rather than exact numbers.

The term IC50 denotes the concentration needed to halve the response being measured. As a reminder, the IC90 is the point of the concentration-response curve where the effect stands at 90%.

With `CC1=CC(=O)[C@@H]2C(C)(C)C(=O)CC[C@@]2(C)[C@@H]1COc1ccc2ccc(=O)oc2c1`, in experiment [1], the IC50 was found to be 0.32 mg/L (≈ 0.811 µM) and the IC90 stood at 0.37 mg/L (≈ 0.938 µM).
Turning to `C/C(=C\COc1ccc2ccc(=O)oc2c1)CC/C=C(\C)CC[C@@H](O)C(C)(C)O`, the IC50 in experiment [2] is greater than 20 mg/L; in experiment [3] it was greater than 20 mg/L; in experiment [4] it was greater than 20 mg/L; in experiment [1], 0.99 mg/L (≈ 2.47 µM); in experiment [5] it was greater than 20 mg/L; in experiment [6], 14.3 mg/L (≈ 35.6 µM). In experiment [7], this compound yielded an IC50 of 11 mg/L (≈ 27.4 µM). For the same compound, the IC90 in experiment [1] turned out to be 2.05 mg/L (≈ 5.12 µM).
For `CC(C)=CCC/C(C)=C/[C@@H](O)C/C(C)=C/COc1ccc2ccc(=O)oc2c1`, in experiment [1], the IC50 was determined as 0.36 mg/L (≈ 0.941 µM) and the 90% effect concentration (IC90) was 0.62 mg/L (≈ 1.62 µM).
Regarding `CC(=O)OC(CC=C(C)C)/C(C)=C/[C@@H](O)C/C(C)=C/COc1ccc2ccc(=O)oc2c1` (stereo partly drawn), the IC50 was greater than 20 mg/L in experiment [2]; 14.2 mg/L (≈ 32.3 µM) in experiment [3]; 15.6 mg/L (≈ 35.4 µM) in experiment [4]; 0.81 mg/L (≈ 1.84 µM) in experiment [1]; 9.82 mg/L (≈ 22.3 µM) in experiment [5]; greater than 20 mg/L in experiment [6]. For the same compound, the IC50 in experiment [7] is greater than 20 mg/L. Also, the IC90 in experiment [1] is 1.56 mg/L (≈ 3.54 µM).
Consider `NC12CC3CC(CC(C3)C1)C2` [AMANTADINE], for which, in experiment [1], the IC50 came out at 0.92 mg/L (≈ 6.08 µM).
Regarding `CC1=CC[C@@H]2C(C)(C)[C@@H](O)CC[C@@]2(C)[C@@H]1COc1ccc2ccc(=O)oc2c1` [CONFEROL], the IC50 in experiment [2] is greater than 20 mg/L; in experiment [3], 6.83 mg/L (≈ 17.9 µM); in experiment [4], 0.51 mg/L (≈ 1.33 µM); in experiment [1] it was 0.47 mg/L (≈ 1.23 µM); in experiment [5], 2.63 mg/L (≈ 6.88 µM); in experiment [6], 3.38 mg/L (≈ 8.84 µM). In experiment [7], this compound yielded an IC50 of 9.08 mg/L (≈ 23.7 µM). Besides, the IC90 in experiment [1] came to 0.83 mg/L (≈ 2.17 µM).
Consider `COc1cccc2c1C(=O)c1c(O)c3c(c(O)c1C2=O)C[C@@](O)(C(=O)CO)C[C@@H]3O[C@H]1C[C@H](N)[C@H](O)[C@H](C)O1` [DOXORUBICIN], for which the IC50 came to 0.14 mg/L (≈ 0.258 µM) in experiment [3]; 0.16 mg/L (≈ 0.294 µM) in experiment [4]; 0.41 mg/L (≈ 0.754 µM) in experiment [5]; 0.43 mg/L (≈ 0.791 µM) in experiment [6]; 0.35 mg/L (≈ 0.644 µM) in experiment [7].
Consider `C=C1CC[C@@H]2C(C)(C)[C@H](O)CC[C@@]2(C)[C@H]1COc1ccc2ccc(=O)oc2c1` [FARNESIFEROL A], for which the IC50 was determined as 19 mg/L (≈ 49.7 µM) in experiment [2]; 12.1 mg/L (≈ 31.6 µM) in experiment [3]; 14.9 mg/L (≈ 38.9 µM) in experiment [4]; 0.51 mg/L (≈ 1.33 µM) in experiment [1]; 7.66 mg/L (≈ 20 µM) in experiment [5]; 15.6 mg/L (≈ 40.7 µM) in experiment [6]. In experiment [7], this compound showed an IC50 of 15.8 mg/L (≈ 41.3 µM). Further, the IC90 in experiment [1] is 0.64 mg/L (≈ 1.67 µM).
Take `C/C(=C\COc1ccc2ccc(=O)oc2c1)CC[C@@H]1C(C)(C)[C@H]2CC[C@]1(C)O2` [FARNESIFEROL C]: in experiment [1], the IC50 was 0.29 mg/L (≈ 0.758 µM) and the IC90 stood at 0.5 mg/L (≈ 1.31 µM).
On to `CCC(C)SSC/C=C/OS(C)=O` (stereo not drawn) [FOETISULFIDE C], for which the IC50 in experiment [2] is greater than 20 mg/L; in experiment [3], 16.5 mg/L (≈ 68.5 µM); in experiment [4], greater than 20 mg/L; in experiment [5], 19.2 mg/L (≈ 79.9 µM); in experiment [6], greater than 20 mg/L; in experiment [7], 9.14 mg/L (≈ 38 µM).
Consider `CC(C)=C1CC[C@H](C)[C@](C)(COc2ccc3ccc(=O)oc3c2)[C@H]1CCC(=O)O` [GALBANIC ACID], for which the IC50 in experiment [1] was determined as 0.45 mg/L (≈ 1.13 µM).
Consider `C[C@@H]1C[C@@H](O)[C@]2(C)[C@@H](C)C(=O)CC[C@H]2[C@]1(C)COc1ccc2ccc(=O)oc2c1` [KAMOLONOL], for which the IC50 is greater than 20 mg/L in experiment [2]; greater than 20 mg/L in experiment [3]; greater than 20 mg/L in experiment [4]; 17.9 mg/L (≈ 45 µM) in experiment [5]; greater than 20 mg/L in experiment [6]; greater than 20 mg/L in experiment [7].
`CC1=CC(=O)[C@@H]2C(C)(C)[C@H](O)CC[C@@]2(C)[C@@H]1COc1ccc2ccc(=O)oc2c1` [LIGUPERSIN A]: in experiment [1], the IC50 worked out at 0.86 mg/L (≈ 2.17 µM) and the IC90 came out at 1.75 mg/L (≈ 4.41 µM).
Turning to `COC(=O)CC[C@H]1C(=C(C)C)CC[C@H](C)[C@]1(C)COc1ccc2ccc(=O)oc2c1` [METHYL GALBANATE], the IC50 in experiment [2] is greater than 20 mg/L; in experiment [3], 19.1 mg/L (≈ 46.3 µM); in experiment [4] it was 8.42 mg/L (≈ 20.4 µM); in experiment [1], 0.26 mg/L (≈ 0.63 µM); in experiment [5] it was 4.33 mg/L (≈ 10.5 µM); in experiment [6] it was greater than 20 mg/L. This compound had an IC50 in experiment [7] greater than 20 mg/L.
On to `C=C1CC[C@]2(C)C(C)(C)[C@@H](OC(C)=O)CC[C@]2(C)[C@H]1COc1ccc2ccc(=O)oc2c1` [POLYANTHININ], for which the IC50 in experiment [2] is 15.7 mg/L (≈ 35.8 µM); in experiment [3], 12.7 mg/L (≈ 28.9 µM); in experiment [4], 10.4 mg/L (≈ 23.8 µM); in experiment [5], 5.9 mg/L (≈ 13.5 µM); in experiment [6], 9.94 mg/L (≈ 22.7 µM); in experiment [7], 12.3 mg/L (≈ 28 µM).
Turning to `COc1cc(C=O)ccc1O` [VANILLIN], the IC50 was greater than 20 mg/L in experiment [2]; greater than 20 mg/L in experiment [3]; greater than 20 mg/L in experiment [4]; greater than 20 mg/L in experiment [5]; 15.7 mg/L (≈ 103 µM) in experiment [6]; 16.4 mg/L (≈ 108 µM) in experiment [7].

The values above are taken from ChEMBL document CHEMBL1154237, “Influenza A (H(1)N(1)) Antiviral and Cytotoxic Agents from Ferula assa-foetida” (J Nat Prod, 2009).
